Compound activity: PubChem BioAssay, Sanford-Burnham Center for Chemical Genomics
Rows were chosen to be rich in hits. Some 1.9% of all compounds tested hit in one or more screens of this group.
STEP block: STEP phosphatase inhibitors, primary screen, biochemical, fluorescence intensity, uHTS. inhibition, % at 20 µM. AID 588621, 2011. recombinant STEP, OMFP fluorogenic substrate. 360,000 tested, 0.25% active;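 active means inhibition at 20 µM, scaled per plate between control wells, above about 37%, limit read from the data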;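 further: 0% = DMSO with enzyme and substrate and 100% = substrate only without enzyme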
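Material: STEP (striatal-enriched tyrosine phosphatase) enzyme, cell-free | Medium: 50 mM Bis-Tris pH 6.0 with 2.5 mM DTT and 0.005% Tween 20 | Read-out: Percent inhibition scaled to no-enzyme and uninhibited-enzyme controls, plate-pattern corrected | Signal: Fluorescence read at 480 nm ex / 540 nm em | Times: 20 min reaction, room temperature, in the dark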
DNMT1 inh: human DNMT1 methyltransferase inhibitors, primary screen, biochemical, molecular beacon, fluorescence, HinP1I cleavage, uHTS. 360,000 tested, 0.83% active. AID 588458, 2011. inhibition (reported as % activation of signal), % at 10 µM; in the data active means inhibition above about 50%
SUMO1-SIM PPI: modulators of SUMO1 protein-protein interactions, primary screen, biochemical, uHTS; 360,000 tested, 0.33% active; SUMO1 binding to a labelled peptide, TR-FRET, 1 h; Small ubiquitin-related modifier 1 (Homo sapiens), P63165; inhibition, % at 20 µM; in the data active means inhibition above about 37%
Target sequence (P63165 whole entry, looked up): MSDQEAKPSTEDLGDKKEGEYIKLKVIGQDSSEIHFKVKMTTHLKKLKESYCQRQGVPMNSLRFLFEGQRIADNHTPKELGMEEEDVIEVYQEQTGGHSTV
CSN inh: inhibitors of CSN-mediated cullin deneddylation, primary screen, biochemical, fluorescence polarization, uHTS; COP9 signalosome complex subunit 5 (Homo sapiens), Q92905; Purified CSN, SCF-Nedd8-OG deneddylation; inhibition, % at 12.5 µM; 360,000 tested, 0.38% active;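 active means pattern-corrected inhibition above about 35%, with an unprinted fluorescence ratio check between 0.5 and 1.5, limit read from the data, passing the limit was not always enough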;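 further: 0% = enzyme with substrate and 100% = substrate without enzyme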
Target sequence (Q92905 whole entry, looked up, one chain of several): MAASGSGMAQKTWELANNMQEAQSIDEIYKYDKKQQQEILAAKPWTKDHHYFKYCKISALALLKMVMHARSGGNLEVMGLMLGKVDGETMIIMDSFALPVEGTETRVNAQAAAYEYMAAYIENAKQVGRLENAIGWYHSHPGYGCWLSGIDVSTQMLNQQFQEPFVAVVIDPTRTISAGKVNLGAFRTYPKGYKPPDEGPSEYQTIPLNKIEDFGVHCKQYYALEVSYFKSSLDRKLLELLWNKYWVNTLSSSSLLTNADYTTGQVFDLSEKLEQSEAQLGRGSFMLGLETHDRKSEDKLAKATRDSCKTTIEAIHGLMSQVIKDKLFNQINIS
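Schedule: reaction 90 min, room temperature / Assay system: HEK293T-derived human Csn5 enzyme / Input: Csn5 at 0.24 nM final / Measure: inhibition of Csn5 cleavage, % / Control set: substrate-only high control, full reaction low control / Technique: fluorescence polarization of the substrate / Buffer or medium: Tris/NaCl/DTT buffer, pH 7.5 / Reagent: SCFSkp2-Nedd8OG substrate at 10 nM final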
LMPTP block: LMPTP phosphatase inhibitors, primary screen, biochemical, fluorescence intensity, uHTS; Low molecular weight phosphotyrosine protein phosphatase (Homo sapiens), P24666; recombinant LMPTP-A, OMFP fluorogenic substrate; inhibition, % at 20 µM; 360,000 tested, 0.22% active;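 active means compounds that cut the enzyme signal by at least half of the control window in the single-dose screen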;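 further: plate controls were DMSO wells with enzyme plus substrate for no effect and substrate without enzyme for full effect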
Target sequence (P24666 whole entry, looked up): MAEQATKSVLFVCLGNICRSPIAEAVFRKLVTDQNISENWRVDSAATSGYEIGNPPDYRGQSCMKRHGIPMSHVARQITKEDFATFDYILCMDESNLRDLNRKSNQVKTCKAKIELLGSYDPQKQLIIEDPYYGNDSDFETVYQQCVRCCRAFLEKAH
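Assay system: LMPTP-A enzyme. Input: 0.625 nM LMPTP-A final. Probe or stimulus: 400 µM OMFP. Compound dosing: single 20 µM dose. Schedule: 50 min dark incubation at room temperature. Detection: fluorescence intensity of OMFP turnover product. Read-out: percent inhibition versus substrate-only and uninhibited controls. Benchmarks: no-enzyme low control, uninhibited high control.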
Scp-1 inhibitor: Scp-1 phosphatase inhibitors, primary screen, biochemical, colorimetric, uHTS; Carboxy-terminal domain RNA polymerase II polypeptide A small phosphatase 1 (Homo …; Recombinant Scp1, phosphopeptide, malachite green phosphate absorbance; inhibition, % at 20 µM; 340,000 tested, 0.88% active;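 active means inhibition above about 50% at 20 µM, limit read from the data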;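 further: plate controls were DMSO wells with enzyme for no effect and wells lacking enzyme for full effect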
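Test system – truncated SCP-1 phosphatase (76-261aa) · Reagent – Phosphorylated 17-residue peptide substrate · Incubation – 45 min room-temperature reaction, 5 min colour, 30 min stabiliser · Detection – colorimetric phosphate reagent with accelerator and stabiliser, absorbance at 630 nm · Measure – % inhibition at 20 µM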
Scp1 confirm: Scp-1 phosphatase inhibitors, retest, confirmation, biochemical, colorimetric, single concentration | shares compounds with Scp-1 inhibitor | recombinant SCP-1 catalytic domain, phosphate release, malachite green absorbance | inhibition, % at 20 µM | 2,500 tested, 61% active | AID 540281, 2011;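 further: plate controls were DMSO with enzyme for no effect and buffer wells lacking enzyme for full effect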
Scp-1 MG ctr: colorimetric readout interference by compounds, confirmation, artefact control for Scp-1 inhibitor project, biochemical, single concentration. shares compounds with Scp-1 inhibitor. Colorimetric interference counterscreen, malachite green absorbance 630 nm. apparent inhibition (interference), % at 20 µM. 2,500 tested, under 10 active. AID 540313, 2011;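 further: compounds added after enzyme reaction finished so only phosphate colour detection is probed; plate controls were DMSO wells with completed Scp-1 reaction for no effect and substrate wells lacking enzyme for full effect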
Scp1 DSF: Scp-1 binding by thermal shift, confirmation, orthogonal assay for Scp-1 inhibitor project, biophysical, differential scanning fluorimetry | Recombinant SCP1, Sypro Orange thermal shift Tm | thermal shift relative to vanadate control, % at 40 µM | shares compounds with Scp-1 inhibitor | 1,500 tested, 25% active;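 active means substances whose mean melting-temperature shift, as a percentage of the reference inhibitor's shift, reaches about 5.3%, limit read from the data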;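 further: 0% = Tm of DMSO wells and 100% = Tm with sodium orthovanadate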
Numbers without * were called inactive; . = no result given.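 How the source made its calls, unless noted: active means inhibition of at least 30% at 20 µM; inactive means the rest.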

SMILES	STEP block	DNMT1 inh	SUMO1-SIM PPI	CSN inh	LMPTP block	Scp-1 inhibitor	Scp1 confirm	Scp-1 MG ctr	Scp1 DSF
CC(=O)c1ccc(N2CCN(C(=O)C3CCCN(S(=O)(=O)c4c(C)[nH]c(=O)[nH]c4=O)C3)CC2)cc1 (stereo not drawn)	-0.5	0.4	3.1	-9.1	-0.8	-7.2	.	.	.
Cc1ccc(Nc2cc(C)c(O)c(C)c2)cc1	1.0	-30.3	3.4	-5.7	1.3	-13.9	.	.	.
Nc1ncnc(Nc2ccccc2Oc2ccccc2)n1	0.4	-3.0	2.3	-4.3	-0.6	-2.8	.	.	.
CC[n+]1c(C)n(-c2ccccc2)c2ccc(C(=O)OC)cc21	-0.3	1.1	13.2	-3.7	-2.0	-2.3	.	.	.
O=C(O)CC/C(=N\NC(=O)c1ccccc1)c1cccs1	0.9	-4.3	2.3	7.6	-0.7	-4.7	.	.	.
CCCC1=NN2C(=N)/C(=C\c3cc(C)n(Cc4ccccc4)c3C)C(=O)N=C2S1	-1.0	1.7	-1.3	5.3	-0.3	-30.5	.	.	.
COc1ccc(Cn2c(C3CCCCC3)nc3c(c(=O)c4ccccc4n3C)c2=O)cc1	.	.	.	.	.	87.2*	54.7*	-9.5	-29.0
O=C1CCCN1CC(O)CS(=O)(=O)Cc1ccc(Cl)cc1 (stereo not drawn)	-1.1	0.7	2.3	-0.6	-1.7	-7.0	0.1	-3.0	.
COc1cc2cnc(-c3ccccc3)c(-c3cccc(C(F)(F)F)c3)c2cc1OC	0.5	-13.7	5.7	5.2	4.4	52.6*	-9.9	-9.0	.
O=C(CN1C(=O)C2CC=CCC2C1=O)NC1=NCCS1 (stereo not drawn)	3.3	2.8	2.2	3.1	0.6	-3.1	.	.	.
Fc1ccc2cnc(-c3ccccc3)c(-c3cccc(C(F)(F)F)c3)c2c1	0.0	10.6	0.0	5.0	2.5	64.6*	6.3	-6.0	.
COc1ccc(-n2c(Cc3cccn3C)nnc2SCC(=O)NCc2ccco2)cc1	-0.6	0.9	-0.8	-6.0	-0.5	14.7	.	.	.
COc1ccc(-n2c(Cc3cccn3C)nnc2SCC(=O)NCc2ccc(F)cc2)cc1	-3.3	-0.1	5.5	-1.5	-0.3	90.2*	-1.8	-7.9	.
CCn1c(C)[n+](CC)c2ccc(S(=O)(=O)N(C)C)cc21	0.8	3.2	-0.8	-19.0	2.3	89.1*	-13.4	-16.9	.
COc1ccc(/C=C/C(=O)OCC(=O)NCc2ccco2)cc1OC	-1.5	12.6	-11.0	-4.0	-0.6	52.2*	59.0*	-10.7	-15.7
CC(=O)N(C)c1ccc(NC(=O)Nc2ccc(C)c(C)c2)cc1	1.2	0.2	2.8	0.8	-0.1	-6.3	.	.	.
C/C(CC(=O)NC1CCCCC1)=N\NC(=O)Cc1ccc(-c2ccccc2)cc1	2.1	14.6	3.6	-5.8	0.5	69.2*	85.6*	-4.9	-6.8
Cc1cccc(CNS(=O)(=O)c2csc(C(N)=O)c2)c1	-5.0	0.7	7.8	0.7	-2.4	-11.0	-9.3	-12.0	.
COc1ccc(-c2ccnc3nc(-n4cccc4)nn23)cc1	-0.6	22.4	-3.0	7.6	5.2	-3.8	.	.	.
Cc1ccc(-c2nc(C#N)c(N3CCC(C(N)=O)CC3)o2)cc1	-0.1	-0.2	-4.6	-4.4	0.8	-5.3	.	.	.
C[n+]1cn(CC(O)COCc2ccccc2)c2ccccc21 (stereo not drawn)	8.1	8.8	1.4	8.0	-1.0	71.0*	71.1*	-15.6	-7.8
COc1ccccc1Nc1nc(-c2ccc3c(c2)NC(=O)CO3)cs1	-1.1	-22.0	-5.7	2.0	47.9	1.2	.	.	.
CCOC(=O)C1CCCN(c2c(NCCN3CCCCC3CC)c(=O)c2=O)C1 (stereo not drawn)	-2.0	0.3	6.0	6.8	0.3	56.8*	-2.4	-7.3	.
O=C(Oc1ccc(NC2=NS(=O)(=O)c3ccccc32)cc1)c1cccnc1	0.3	4.7	2.1	6.1	-0.9	-8.7	.	.	.
O=C(COc1ccc(OCc2ccccc2)cc1)NC1CCOC1=O (stereo not drawn)	-1.0	-1.6	1.7	2.9	-2.4	85.0*	-18.8	-19.5	.
SMILES	STEP block	DNMT1 inh	SUMO1-SIM PPI	CSN inh	LMPTP block	Scp-1 inhibitor	Scp1 confirm	Scp-1 MG ctr	Scp1 DSF
COc1ccc(CCNC(=O)C(C)n2nc(C)c3c(C)n(-c4ccc(C)cc4)nc3c2=O)c(OC)c1 (stereo not drawn)	6.8	1.0	7.6	6.5	-0.3	-7.5	.	.	.
COc1ccc2c(c1)[N+](C)(C)C(C)(C)C=C2C	-1.9	-3.6	0.8	5.5	-2.4	93.4*	86.2*	-12.3	-21.2
CCOc1ccccc1OCC(=O)NCc1ccco1	-1.5	19.1	4.2	5.0	-0.7	58.2*	59.9*	-17.3	-0.9
CCOC(=O)C1C(=O)C=C(c2ccc(Br)cc2)CC1c1ccco1 (stereo not drawn)	5.2	-3.5	-15.4	3.4	2.7	-13.4	.	.	.
COc1ccccc1C(C)Nc1nc(-c2cccnc2)nc2ccccc12 (stereo not drawn)	0.6	-5.0	15.2	-2.5	14.3	61.3*	-8.1	-12.6	.
CNC(=O)C(=O)Nc1ccc2c(c1)N(S(=O)(=O)c1cccs1)CCC2	-1.9	0.1	7.1	0.8	0.0	53.8*	-21.5	-18.1	.
CCOC(=O)C1CCN(C(=O)CCCCn2c(=O)[nH]c3ccccc3c2=O)CC1	-0.4	1.6	-2.0	1.5	-0.1	68.2*	-15.3	-6.8	.
Cc1ccc(OCC(=O)N(C)CC(=O)Nc2ccccc2Cl)c([N+](=O)[O-])n1	-1.6	4.7	-18.6	-1.1	-0.5	15.6	.	.	.
C[C@@H]1CN([C@H](C)CO)C(=O)c2cc(NC(=O)c3ccncc3)ccc2O[C@@H]1CN(C)C(=O)Nc1ccccc1	-1.1	6.3	-4.0	-0.9	-2.2	94.4*	61.4*	-14.0	-10.0
C/C(N)=C(/C#N)C(=O)CSc1nnc(Nc2cccc(C)c2)s1	2.6	23.0	10.4	3.7	8.1	64.0*	74.3*	-4.6	-1.9
